# Measured values from different studies.
# Target: Phosphorylase b kinase gamma catalytic chain, liver/testis isoform (PHKG2, Homo sapiens, UniProt P15735)
# Sequence (P15735 1-406, as in one of the studies): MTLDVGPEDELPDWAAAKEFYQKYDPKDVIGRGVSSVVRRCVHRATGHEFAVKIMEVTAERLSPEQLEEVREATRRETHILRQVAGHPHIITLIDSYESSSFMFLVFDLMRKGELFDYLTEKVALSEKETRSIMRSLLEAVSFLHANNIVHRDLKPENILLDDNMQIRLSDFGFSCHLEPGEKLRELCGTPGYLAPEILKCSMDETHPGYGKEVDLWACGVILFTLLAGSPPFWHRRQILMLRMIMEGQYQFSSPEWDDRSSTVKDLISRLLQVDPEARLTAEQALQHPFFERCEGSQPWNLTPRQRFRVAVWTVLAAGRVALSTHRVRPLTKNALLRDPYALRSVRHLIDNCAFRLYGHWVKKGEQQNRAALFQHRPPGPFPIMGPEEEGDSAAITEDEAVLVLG
SMILES,assay,setting,endpoint,value
COc1ncccc1-c1cnn2ccc(N3CCN(C(=O)OC(C)C)CC3)nc12,"binding, competition with immobilised ligand",1 µM,remaining binding,100%
CC(C)(C)c1cc(C=C(C#N)C#N)cc(Br)c1O,"enzyme activity, inhibitor",0.5 µM,remaining activity,106%
Cn1cc(-c2cc(F)cc(N3CCn4c(cc5c4CCCC5)C3=O)c2CO)cc(Nc2ccc(N3CCN(C4COC4)CC3)cn2)c1=O,"enzyme activity, inhibitor",0.1 µM,inhibition,8%
Nc1ncc(-c2nc(N3CCOCC3)nc(N3CCOCC3)n2)c(C(F)F)n1,"binding, competition with immobilised ligand",10 µM,remaining binding,67%
Cn1cc(-c2cccc(N3CCc4c(sc5c4CC(C)(C)C5)C3=O)c2CO)cc(Nc2ccncn2)c1=O,"enzyme activity, inhibitor",1 µM,inhibition,-1%
Cn1cncc1[C@@](O)(COc1ccc(C#N)cc1-c1ccc(OC(F)(F)F)cc1)c1ccc(C#N)cc1,"cell-free assay, competition with immobilised ligand",1 µM,remaining binding,92%
Cc1nn(C)cc1-c1nc2c(N3CCN(Cc4ccc(Cl)cc4)CC3)c(Cl)cnc2[nH]1,"binding, competition with immobilised ligand",1 µM,remaining binding,100%
O=C(NCc1ncc(C(F)(F)F)cc1Cl)c1ccc2c(c1)C1(CCS(=O)(=O)CC1)[C@H](C1CC1)N2S(=O)(=O)c1ccc(F)cc1,"cell-free assay, competition with immobilised ligand",1 µM,remaining binding,96%
O=c1[nH]c2ccccc2n1C1CCN(Cc2ccc(-c3[nH]c4cc5ncnc5cc4nc3-c3ccccc3)cc2)CC1,cell-free assay,0.5 µM,remaining signal,104%
